The text below walks through data of ChEMBL document CHEMBL1126609, “5-HT3 receptor antagonists. 2. 4-Hydroxy-3-quinolinecarboxylic acid derivatives” (J Med Chem, 1993).

Usually pKi stands for the Ki on a negative log10 scale, so that one unit is a factor of ten. A low value points to a large Ki. One may read the ED50 as the dose that gives a 50% effect, or the effect in half of the subjects.

The structures appear in SMILES notation. pKi: −log10 of the molar value.

For test [1], the target named is T1, Serotonin 3 (5-HT3) receptor (Rattus norvegicus, UniProt P35563+Q9JJ16).
T1 sequence (P35563 whole entry): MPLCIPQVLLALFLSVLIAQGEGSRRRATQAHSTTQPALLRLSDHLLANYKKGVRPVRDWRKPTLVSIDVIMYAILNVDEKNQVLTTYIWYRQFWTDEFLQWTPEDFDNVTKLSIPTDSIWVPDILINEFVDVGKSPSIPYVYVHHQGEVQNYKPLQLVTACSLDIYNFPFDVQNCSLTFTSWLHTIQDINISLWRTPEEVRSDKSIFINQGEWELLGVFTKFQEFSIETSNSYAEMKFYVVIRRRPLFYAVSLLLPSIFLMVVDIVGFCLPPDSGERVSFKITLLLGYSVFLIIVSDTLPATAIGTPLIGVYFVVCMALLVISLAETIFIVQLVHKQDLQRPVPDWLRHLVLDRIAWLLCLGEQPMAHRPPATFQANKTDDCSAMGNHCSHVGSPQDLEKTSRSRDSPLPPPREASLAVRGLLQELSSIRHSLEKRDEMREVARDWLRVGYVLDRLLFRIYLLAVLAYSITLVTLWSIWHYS
T1 sequence (Q9JJ16 whole entry): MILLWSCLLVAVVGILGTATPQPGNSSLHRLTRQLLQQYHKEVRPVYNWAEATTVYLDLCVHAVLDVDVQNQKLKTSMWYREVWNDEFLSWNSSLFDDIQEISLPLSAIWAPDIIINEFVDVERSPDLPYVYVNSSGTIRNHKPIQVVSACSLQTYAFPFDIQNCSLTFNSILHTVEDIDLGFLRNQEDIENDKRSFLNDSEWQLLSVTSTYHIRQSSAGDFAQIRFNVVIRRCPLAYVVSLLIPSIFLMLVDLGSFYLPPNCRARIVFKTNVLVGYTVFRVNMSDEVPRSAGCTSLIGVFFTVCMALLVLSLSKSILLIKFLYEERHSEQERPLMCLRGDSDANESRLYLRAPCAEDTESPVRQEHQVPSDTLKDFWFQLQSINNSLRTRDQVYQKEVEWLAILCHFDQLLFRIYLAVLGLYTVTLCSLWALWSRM
Nature of the test: Binding affinity against radioligand [3H]quipazine labeled 5-hydroxytryptamine 3 receptor sites in neuroblastoma-glioma (NG108-15) cells.

For test [2], the system named is Canis familiaris. Put plainly: Mean percentage increase emetic latency in dog after an intravenous administration of 0.3 mg/kg of drug. The test is classed as functional, Canis lupus familiaris. An outline of the steps: (§1)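 Adult male fasted beagle dogs (9-15 kg), fed on the day of the experiment; test drug given iv 30 min before cisplatin (3 mg/kg, iv, dissolved by sonication in saline). Dogs were monitored for 6 h. Emesis was defined as productive regurgitation of stomach contents.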

Test [3] concerns Canis familiaris. Nature of the test: Mean percentage increase emetic latency in dog after an intravenous administration of 0.1 mg/kg of drug. The test is classed as functional, Canis lupus familiaris. Summed up:
as §1

In test [4] the test system is Canis familiaris. Put plainly: Mean percentage reduction due to cisplatin-induced emetic episodes in dog after an intravenous administration of 0.3 mg/kg of drug. The class given is functional, Canis lupus familiaris. Summed up:
(§2)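 Adult male fasted beagle dogs (9-15 kg) received test drug iv 30 min before cisplatin (3 mg/kg, iv, in saline) and were monitored for 6 h. Episodes were counted as productive regurgitation of stomach contents. Percent reduction is versus the control group (n = 7); n = 2-4 dogs per dose.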

Test [5] concerns Canis familiaris. Nature of the test: Mean percentage reduction due to cisplatin-induced emetic episodes in dog after an intravenous administration of 1 mg/kg of drug. The class given is functional, Canis lupus familiaris. An outline of the steps: as §2
In test [6] the test system is Canis familiaris. Put plainly: Mean percentage reduction due to cisplatin-induced emetic episodes in dog after an intravenous administration of 0.1 mg/kg of drug. The test is classed as functional, Canis lupus familiaris. Summed up:
as §2

Test [7] deals with Canis familiaris. Nature of the test: Mean percentage increase emetic latency in dog after an intravenous administration of 1 mg/kg of drug (when dogs did not vomit, 360 min). The test is classed as functional, Canis lupus familiaris. Summed up:
as §1

For test [8], the target named is Serotonin 3 (5-HT3) receptor (Rattus norvegicus) (UniProt P35563+Q9JJ16). Nature of the test: In vivo inhibitory concentration after 5 minutes against 5-hydroxytryptamine 3 receptor induced bradycardia [bezold-jarisch (B-J) reflex test] in rat by intravenous administration. The class given is functional, organism-based. Summed up:
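Compounds given iv. The 5-HT-induced bradycardia (Bezold–Jarisch reflex) was measured at 5 min. ED50 is the dose reducing the bradycardia by 50%, from four determinations.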

Test [9] deals with Canis familiaris. Put plainly: Mean percentage increase emetic latency in dog after an peroral administration of 0.1 mg/kg of drug. The test is classed as functional, Canis lupus familiaris. The settings on record: route oral. Summed up:
(§3)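 Adult male fasted beagles (9–15 kg) received drug 30 min (iv) or 60 min (po) before cisplatin 3 mg/kg iv, dissolved by sonication in saline. Dogs were then observed 6 h, with emesis defined as productive regurgitation. Episode counts and latency were compared with controls (n = 7), using 2–4 dogs per dose. Dogs that never vomited were assigned 360 min latency.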

The test system of test [10] is Canis familiaris. Nature of the test: Mean percentage reduction due to cisplatin-induced emetic episodes in dog after an peroral administration of 1.0 mg/kg of drug. The class given is functional, Canis lupus familiaris. The settings on record: route oral. Summed up:
as §3

The subject of test [11] is Canis familiaris. Put plainly: Mean percentage increase emetic latency in dog after an intravenous administration of 0.03 mg/kg of drug. The test is classed as functional, Canis lupus familiaris. Summed up:
as §3

The test system of test [12] is Canis familiaris. Put plainly: Mean percentage increase emetic latency in dog after an intravenous administration of 0.01 mg/kg of drug. The class given is functional, Canis lupus familiaris. Summed up: as §3
Test [13] concerns Canis familiaris. Put plainly: Mean percentage reduction due to cisplatin-induced emetic episodes in dog after an intravenous administration of 0.03 mg/kg of drug. The test is classed as functional, Canis lupus familiaris. An outline of the steps:
as §3

The test system of test [14] is Canis familiaris. Nature of the test: Mean percentage reduction due to cisplatin-induced emetic episodes in dog after an peroral administration of 0.1 mg/kg of drug. The test is classed as functional, Canis lupus familiaris. The following applies: route oral. Summed up: as §3
For test [15], the system named is Canis familiaris. Nature of the test: Mean percentage reduction due to cisplatin-induced emetic episodes in dog after an intravenous administration of 0.01 mg/kg of drug. The test is classed as functional, Canis lupus familiaris. Summed up:
as §3

For test [16], the system named is Canis familiaris. Nature of the test: Mean percentage increase emetic latency in dog after an intravenous administration of 0.3 mg/kg of drug (when dogs did not vomit,360min). The test is classed as functional, Canis lupus familiaris. An outline of the steps:
as §3

In test [17] the test system is Canis familiaris. Nature of the test: Mean percentage increase emetic latency in dog after an peroral administration of 1.0 mg/kg of drug. The class given is functional, Canis lupus familiaris. The following applies: route oral. Summed up: as §3

`CN1C2CCC1CC(NC(=O)c1c(O)c3cccnc3n(-c3ccccc3)c1=O)C2` (stereo not drawn) had a negative logarithm of the Ki (pKi) in [1] of 7.85.
For `Cc1nccn1CC1CCc2c(c3ccccc3n2C)C1=O` (stereo not drawn) [ONDANSETRON], the Increase is 115% in the test with Canis familiaris [2], 33% in the test on Canis familiaris [3] and greater than 284% in the test on Canis familiaris [7]. Besides, the Reduction came out at 61% in the test with Canis familiaris [4], 100% in the test on Canis familiaris [5] and 18% in the test with Canis familiaris [6]. Also, it took a dose of 0.021 mg/kg to reach the 50% effect level in test [8] (ED50).
For `CCCCn1c(=O)c(C(=O)OC2CC3CCC(C2)N3C)c(O)c2cccnc21` (stereo not drawn), the negative logarithm of the Ki (pKi) in test [1] is less than 7.00.
The compound `CCCCn1c(=O)c(C(=O)OC2CC3CCC(C2)N3C)c(O)c2ccccc21` (stereo not drawn) showed a pKi in test [1] of less than 7.00.
Still for that read-out and setting: in the case of `CN1C2CCC1CC(OC(=O)c1c(O)c3cccnc3n(-c3ccccc3)c1=O)C2` (stereo not drawn) it was less than 7.00.
With `CCCCn1c(=O)c(C(=O)NC2CC3CCC(C2)N3C)c(O)c2cccnc21` (stereo not drawn), the pKi in test [1] was 8.19. Besides, in test [8], the ED50 is greater than 0.1 mg/kg.
In test [8], `CN1C2CCC1CC(NC(=O)c1c(O)nc3ccccc3c1O)C2` (stereo not drawn) yielded a median effective dose (ED50) of 0.22 mg/kg.
`CN1C2CCC1CC(NC(=O)c1c(O)c3ccccc3[nH]c1=O)C2` (stereo not drawn): the pKi in test [1] was 8.12.
Turning to `CN1C2CCC1CC(NC(=O)c1cnc3ccccc3c1O)C2` (stereo in doubt; 6f), the Increase is listed as 116% with Canis familiaris [3]; 32% with Canis familiaris [9]; 88% in the test on Canis familiaris [10]; 23% in the test with Canis familiaris [11]; 14% with Canis familiaris [12]; greater than 284% with Canis familiaris [16]. Besides, the Increase in the test with Canis familiaris [17] worked out at 142%. Also, the Reduction with Canis familiaris [4] turned out to be 100%; with Canis familiaris [6], 80%; in the test on Canis familiaris [13], 54%; in the test on Canis familiaris [14] it was 64%; in the test on Canis familiaris [15], 44%. Moreover, the pKi in [1] was 8.82.
In turn, `CCCCn1c(=O)c(C(=O)NC2CC3CCC(C2)N3C)c(O)c2ccccc21` (stereo not drawn) gave a pKi in test [1] of 9.32. Besides, the median effective dose (ED50) in test [8] worked out at 0.29 mg/kg.
In the case of `CN1C2CCC1CC(OC(=O)c1cnc3ccccc3c1)C2` (stereo not drawn), the negative logarithm of the Ki (pKi) in [1] was 7.17. In test [8], the 50% effect level (ED50) was put at a dose of 0.37 mg/kg.
In turn, `CN1C2CCC1CC(NC(=O)c1cnc3ccccc3c1N)C2` (stereo not drawn) gave a negative-log Ki (pKi) in test [1] of less than 7.00.
Consider `Cc1nc2ccccc2c(O)c1C(=O)NC1CC2CCC(C1)N2C` (stereo not drawn), for which the pKi in test [1] is 8.14. This compound yielded a median effective dose (ED50) in [8] of 0.015 mg/kg.
Consider `CN1C2CCC1CC(NC(=O)c1c(O)c3ccccc3n(-c3ccccc3)c1=O)C2` (stereo not drawn), for which the negative logarithm of the Ki (pKi) in [1] is 8.85. Besides, the ED50 in test [8] came to 0.073 mg/kg.
Consider `CN1C2CCCC1CC(NC(=O)c1cnc3ccccc3c1O)C2` (stereo not drawn), for which, in test [1], the negative-log Ki (pKi) was 7.52.
In the case of `CN1C2CCC1CC(NC(=O)c1cnc3ccccc3c1)C2` (stereo not drawn), the negative logarithm of the Ki (pKi) in test [1] was less than 7.00.
On the same count and under the same terms, in the case of `Cc1ccc2c(O)c(C(=O)NC3CC4CCC(C3)N4C)cnc2n1` (stereo not drawn) it was less than 7.00.
On the same count and under the same terms, in the case of `CN1C2CCC1CC(NC(=O)c1cnc3ccccc3c1O)C2` (stereo in doubt; 6h) it was 7.00; in that of `Cc1nc2ccccc2c(O)c1C(=O)OC1CC2CCC(C1)N2C` (stereo not drawn), 7.24.
In [1], `CN1C2CCC1CC(NC(=O)c1cnc3ccccc3c1Cl)C2` (stereo not drawn) gave a negative logarithm of the Ki (pKi) of 7.07.
In the case of `CN1C2CCC1CC(OC(=O)c1cnc3ccccc3c1O)C2` (stereo not drawn), the negative logarithm of the Ki (pKi) in test [1] is 8.21. The compound further registered an ED50 in test [8] of 0.0017 mg/kg.
Compound `Cc1ccc2c(O)c(C(=O)OC3CC4CCC(C3)N4C)cnc2n1` (stereo not drawn) showed a pKi in test [1] of less than 7.00.
Turning to `O=C(NC1CCN2CCCC1C2)c1cnc2ccccc2c1O` (stereo not drawn), in test [1], the pKi is 7.74.
Take `CN1C2CCCC1CC(NC(=O)c1nn(C)c3ccccc13)C2` (stereo not drawn): the 50% effect level in test [8] (ED50) was put at a dose of 0.019 mg/kg.
